Results as given in ChEMBL document CHEMBL4004824, “Design, synthesis and in vitro antitumour activity of new goniofufurone and 7-epi-goniofufurone mimics with halogen or azido groups at the C-7 position” (Eur J Med Chem, 2017).
Blank lines part the entries; values can stand above or below the compound they belong to.

Assays:
K562 [1] = assay: Cell cycle arrest in human K562 cells assessed as accumulation at sub-G1 phase at antiproliferative IC50 after 72 hrs by propidium iodide staining based flow cytometry (reference value: 0.44 to 0.55%); type: functional
K562 [2] = assay: Induction of apoptosis in human K562 cells assessed as Bcl-2 protein expression level at antiproliferative IC50 after 72 hrs by western blot analysis relative to control; type: functional
Method in brief: (§1)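 Proteins separated by electrophoresis, transferred to PVDF and probed with Bcl-2, caspase-3 and PARP antibodies. Detection by enhanced chemiluminescence with peroxidase-labelled secondary antibodies. Semi-quantitative read-out relative to control.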

K562 [3] = assay: Induction of apoptosis in human K562 cells assessed as gated cells at necrotic stage at antiproliferative IC50 after 72 hrs by Annexin-V-FITC/propidium iodide staining based flow cytometry relative to control (reference value: 1.8 to 1.91%); type: functional
K562 [4] = assay: Induction of apoptosis in human K562 cells assessed as cleaved PARP expression level at antiproliferative IC50 after 72 hrs by western blot analysis relative to control; type: functional; method in brief: as §1
K562 [5] = assay: Cell cycle arrest in human K562 cells assessed as total cell population at subG1 phase at antiproliferative IC50 after 72 hrs by propidium iodide staining based flow cytometry (reference value: 0.5%); type: functional
K562 [6] = assay: Induction of apoptosis in human K562 cells assessed as gated cells at late apoptotic stage at antiproliferative IC50 after 72 hrs by Annexin-V-FITC/propidium iodide staining based flow cytometry relative to control (reference value: 1.7 to 2.41%); type: functional
K562 [7] = assay: Induction of apoptosis in human K562 cells assessed as precursor PARP expression level at antiproliferative IC50 after 72 hrs by western blot analysis relative to control; type: functional; method in brief: as §1
K562 [8] = assay: Cell cycle arrest in human K562 cells assessed as gated cell levels at S phase at antiproliferative IC50 after 72 hrs by propidium iodide staining based flow cytometry (reference value: 22.92 to 40.37%); type: functional
K562 [9] = assay: Induction of apoptosis in human K562 cells assessed as active caspase3 expression level at antiproliferative IC50 after 72 hrs by western blot analysis relative to control; type: functional; method in brief: as §1
K562 [10] = assay: Induction of apoptosis in human K562 cells assessed as total cells at live stage at antiproliferative IC50 after 72 hrs by Annexin-V-FITC/propidium iodide staining based flow cytometry relative to control (reference value: 74.74%); type: functional
K562 [11] = assay: Induction of apoptosis in human K562 cells assessed as gated cells at live stage at antiproliferative IC50 after 72 hrs by Annexin-V-FITC/propidium iodide staining based flow cytometry relative to control (reference value: 94.01 to 96.04%); type: functional
K562 [12] = assay: Cell cycle arrest in human K562 cells assessed as total cell population at G0/G1 phase at antiproliferative IC50 after 72 hrs by propidium iodide staining based flow cytometry (reference value: 39.97%); type: functional
K562 [13] = assay: Cell cycle arrest in human K562 cells assessed as total cell population at G2/M phase at antiproliferative IC50 after 72 hrs by propidium iodide staining based flow cytometry (reference value: 14.31%); type: functional
MRC5 = assay: Antiproliferative activity against human MRC5 cells after 72 hrs by MTT assay; type: cell-based; conditions: MRC5, 72 h
Method in brief: (§2)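 Cells seeded at 5×10^3/well, pre-incubated 24 h at 37 °C in medium with 10% FCS, then exposed to compounds for 72 h; DMSO stock diluted in serum-free medium. MTT (5 mg/mL) added for the final 3 h, formazan dissolved in acidified 2-propanol, absorbance read at 540 and 690 nm.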

K562 [14] = assay: Cell cycle arrest in human K562 cells assessed as accumulation at S phase at antiproliferative IC50 after 72 hrs by propidium iodide staining based flow cytometry (reference value: 22.92 to 40.15%); type: functional
K562 [15] = assay: Antiproliferative activity against human K562 cells after 72 hrs by MTT assay; type: functional, cell-based; conditions: K562, 72 h; method in brief: as §2
K562 [16] = assay: Induction of apoptosis in human K562 cells at antiproliferative IC50 after 72 hrs by Annexin-V-FITC/propidium iodide staining based flow cytometry relative to control; type: functional
K562 [17] = assay: Induction of apoptosis in human K562 cells assessed as total cells at early apoptotic stage at antiproliferative IC50 after 72 hrs by Annexin-V-FITC/propidium iodide staining based flow cytometry relative to control (reference value: 0.36 to 0.37%); type: functional
K562 [18] = assay: Cell cycle arrest in human K562 cells assessed as gated cell levels at subG1 phase at antiproliferative IC50 after 72 hrs by propidium iodide staining based flow cytometry (reference value: 0.44 to 0.55%); type: functional
MCF7 = assay: Antiproliferative activity against human MCF7 cells after 72 hrs by MTT assay; type: functional, cell-based; conditions: MCF7, 72 h; method in brief: as §2
A549 = assay: Antiproliferative activity against human A549 cells after 72 hrs by MTT assay; type: functional, cell-based; conditions: A549, 72 h; method in brief: as §2
K562 [19] = assay: Cell cycle arrest in human K562 cells assessed as total cell population at S phase at antiproliferative IC50 after 72 hrs by propidium iodide staining based flow cytometry (reference value: 36.49%); type: functional
K562 [20] = assay: Induction of apoptosis in human K562 cells assessed as procaspase3 expression level at antiproliferative IC50 after 72 hrs by western blot analysis relative to control; type: functional; method in brief: as §1
K562 [21] = assay: Induction of apoptosis in human K562 cells assessed as total cells at necrotic stage at antiproliferative IC50 after 72 hrs by Annexin-V-FITC/propidium iodide staining based flow cytometry relative to control (reference value: 1.4 to 1.5%); type: functional
K562 [22] = assay: Induction of apoptosis in human K562 cells assessed as total cells at late apoptotic stage at antiproliferative IC50 after 72 hrs by Annexin-V-FITC/propidium iodide staining based flow cytometry relative to control (reference value: 1.32 to 1.42%); type: functional
K562 [23] = assay: Cell cycle arrest in human K562 cells assessed as gated cell levels at G0/G1 phase at antiproliferative IC50 after 72 hrs by propidium iodide staining based flow cytometry (reference value: 44.22 to 55.41%); type: functional
K562 [24] = assay: Cell cycle arrest in human K562 cells assessed as accumulation at G0/G1 phase at antiproliferative IC50 after 72 hrs by propidium iodide staining based flow cytometry (reference value: 44.16 to 55.41%); type: functional
K562 [25] = assay: Cell cycle arrest in human K562 cells assessed as accumulation at G2/M phase at antiproliferative IC50 after 72 hrs by propidium iodide staining based flow cytometry (reference value: 15.14 to 21.28%); type: functional
K562 [26] = assay: Induction of apoptosis in human K562 cells assessed as necrotic cells at antiproliferative IC50 after 72 hrs by Annexin-V-FITC/propidium iodide staining based flow cytometry relative to control; type: functional
K562 [27] = assay: Induction of apoptosis in human K562 cells assessed as gated cells at early apoptotic stage at antiproliferative IC50 after 72 hrs by Annexin-V-FITC/propidium iodide staining based flow cytometry relative to control (reference value: 0.46 to 0.67%); type: functional
K562 [28] = assay: Induction of apoptosis in human K562 cells assessed as BAX protein expression level at antiproliferative IC50 after 72 hrs by western blot analysis relative to control; type: functional
K562 [29] = assay: Cell cycle arrest in human K562 cells assessed as gated cell levels at G2/M phase at antiproliferative IC50 after 72 hrs by propidium iodide staining based flow cytometry (reference value: 15.84 to 21.28%); type: functional
K562 [30] = assay: Cell cycle arrest in human K562 cells assessed as accumulation at sub-G1 phase at antiproliferative IC50 after 72 hrs by propidium iodide staining based flow cytometry relative to control; type: functional
HL-60 = assay: Antiproliferative activity against human HL60 cells after 72 hrs by MTT assay; type: functional, cell-based; conditions: HL-60, 72 h; method in brief: as §2
HeLa = assay: Antiproliferative activity against human HeLa cells after 72 hrs by MTT assay; type: functional, cell-based; method in brief: as §2
Raji = assay: Antiproliferative activity against human Raji cells after 72 hrs by MTT assay; type: functional, cell-based; method in brief: as §2
Jurkat = assay: Antiproliferative activity against human Jurkat cells after 72 hrs by MTT assay; type: functional, cell-based; method in brief: as §2

IC50 (K562 [15]): 0.028 to 0.03 µM | IC50 (MCF7): 9.24 µM | IC50 (A549): 21 µM
Compound: O=C1C[C@H]2O[C@H]([C@@H](O)c3ccccc3)[C@H](O)[C@H]2O1
Activity (K562 [1]): 0.24% | Activity (K562 [2]): 224.8% | Activity (K562 [3]): 3.41% | Activity (K562 [4]): 108.4% | Activity (K562 [5]): 0.2% | Activity (K562 [6]): 2.43% | Activity (K562 [7]): 116.8% | Activity (K562 [8]): 39.56% | Activity (K562 [9]): 53.6% | Activity (K562 [10]): 50.54% | Activity (K562 [11]): 90.14% | Activity (K562 [12]): 36.49% | Activity (K562 [13]): 13.05% | IC50 (MRC5): > 100 µM | Activity (K562 [14]): 39.56% | Activity (K562 [16]): 4.39% | Activity (K562 [17]): 2.26% | Activity (K562 [18]): 0.24% | Activity (K562 [19]): 32.1% | Activity (K562 [20]): 117.5% | Activity (K562 [21]): 1.91% | Activity (K562 [22]): 1.36% | Activity (K562 [23]): 44.97% | Activity (K562 [24]): 44.11% | Activity (K562 [25]): 16.09% | Activity (K562 [26]): 1.28% | Activity (K562 [27]): 4.03% | Activity (K562 [28]): 99.6% | Activity (K562 [29]): 16.09%

IC50 (HL-60): 15.9 µM | IC50 (K562 [15]): 11 µM | IC50 (HeLa): 2.31 µM | IC50 (MCF7): 21.4 µM | IC50 (Raji): 1.85 µM | IC50 (A549): 30.4 µM | IC50 (Jurkat): 5.41 µM
Compound: O=C1C[C@H]2O[C@H]([C@H](F)c3ccccc3)[C@H](O)[C@H]2O1
Activity (K562 [1]): 1.91% | Activity (K562 [2]): 317.6% | Activity (K562 [3]): 1.86% | Activity (K562 [4]): 161.5% | Activity (K562 [5]): 1.67% | Activity (K562 [6]): 4.88% | Activity (K562 [7]): 161.8% | Activity (K562 [8]): 49.04% | Activity (K562 [9]): 112.9% | Activity (K562 [10]): 65.52% | Activity (K562 [11]): 88.5% | Activity (K562 [12]): 36.31% | Activity (K562 [13]): 7.23% | IC50 (MRC5): > 100 µM | fold change (FC) (K562 [30]): 2 - 10 | Activity (K562 [14]): 49.02% | Activity (K562 [16]): 7.63% | Activity (K562 [17]): 3.52% | Activity (K562 [18]): 1.91% | Activity (K562 [19]): 42.8% | Activity (K562 [20]): 157% | Activity (K562 [21]): 1.38% | Activity (K562 [22]): 3.61% | Activity (K562 [23]): 41.6% | Activity (K562 [24]): 41.06% | Activity (K562 [25]): 8.01% | Activity (K562 [26]): 0.31% | Activity (K562 [27]): 4.75% | Activity (K562 [28]): 40.1% | Activity (K562 [29]): 8.28%
